Calls of active or inactive are those of the source. The rule behind the calls is not given here.
Assays:
Mus musculus [1] = assay: Antidiabetic activity in C57BL/6 mouse assessed as overt sign of hypoglycemia at 100 mg/kg, po daily once after 10 weeks; format: functional, organism-based; set-up: dose 100 mg/kg
How it was run: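 Lean chow-fed mice were dosed 100 mg/kg po daily in 2% HPMC + 0.2% DOSS for 10 weeks and watched for overt hypoglycemia.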

Mus musculus [2] = assay: Antidiabetic activity in ob/ob mouse model assessed as reduction of fasting blood glucose level at 100 mg/kg, po daily once after 1 week relative to control; format: functional, organism-based; set-up: dose 100 mg/kg
How it was run: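 ob/ob mice received at 6 weeks of age were kept on a 60%-fat diet from at least 1 week before the study. They were sorted by body weight and glucose, then gavaged once daily with 100 mg/kg or vehicle (2% HPMC + 0.2% DOSS). Fasting blood glucose was measured. Analysis by one-way ANOVA with Dunnett's test.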

Mus musculus [3] = assay: Toxicity in diet-induced obesity C57BL/6 mouse model assessed as red blood count at 100 mg/kg, po daily once for 10 weeks; format: organism-based; set-up: dose 100 mg/kg, route oral; conditions: in vivo, 1680 h
How it was run: (§1)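 Male C57BL/6 mice were fed a 60%-fat diet from 9 weeks of age until about 40 g, in groups of 6-10. They were dosed by oral gavage once daily in 2% HPMC + 0.2% DOSS, with 29 at 100 mg/kg and rosiglitazone at 5 mg/kg, alongside vehicle groups on lean and high-fat diet. Fed glucose was read at weeks 2, 4, 6, 8 and 10. Clinical chemistry and hematology were also measured. Analysis by ANOVA.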

Salmonella typhimurium = assay: Mutagenic activity in Salmonella Typhimurium TA98 in absence of S9 activation; format: toxicity, organism-based; conditions: salmonella enterica subsp. enterica serovar typhimurium
[4] = Terminal half life in Sprague-Dawley rat at 100 mg/kg, po or 10 mg/kg, iv; format: ADME, organism-based; conditions: in vivo, read-out: beta t1/2 (converted)
How it was run: (§2)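 Male Sprague-Dawley rats (250 g, 3 per dose group) received 100 mg/kg by oral gavage in 2% HPMC + 0.2% DOSS, or 10 mg/kg iv by tail vein in 10% ethanol/40% PEG/50% H2O. Blood was drawn at 0.033-24 h postdose for drug levels.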

Rattus norvegicus [5] = assay: Antidiabetic activity in genetic Zucker fa/fa rat model assessed as reduction of fed blood glucose level at 100 mg/kg, po daily once after 3 weeks relative to control; format: functional, organism-based; set-up: dose 100 mg/kg
How it was run: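 Male Zucker fa/fa rats, housed singly, were gavaged daily from 7 weeks of age with 100 mg/kg or vehicle (2% HPMC + 0.2% DOSS), 5 per group. Fed tail-vein glucose was taken on day 22. Also on day 22, after an overnight fast, sodium pyruvate 1 g/kg was given ip and glucose was read at 0-90 min.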

Mus musculus [6] = assay: Antidiabetic activity in diet-induced obesity C57BL/6 mouse model assessed as reduction of fed blood glucose level at 100 mg/kg, po daily once relative to control
Rattus norvegicus [7] = assay: Antidiabetic activity in genetic Zucker fa/fa rat model assessed as increase in glucose infusion rate at 100 mg/kg, po daily once after 4 weeks by hyperinsulinemic-euglycemic clamp; format: functional
How it was run: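 Zucker fa/fa rats, cannulated 5 days beforehand and fasted 8 h, underwent the clamp after 4 weeks of dosing. [3-3H]glucose tracer was primed and infused, then insulin 25 (mU/kg)/min was started. Variable 50% dextrose held blood glucose at 100 mg/dL over 120 min, with tracer specific activity sampled at 110 and 120 min.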

Cytochrome P450 3A4 = Cytochrome P450 3A4 (Homo sapiens, UniProt P08684); assay: Inhibition of CYP3A4 at 25 uM; format: ADME
How it was run: (§3)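 Inhibition of CYP isozymes was tested up to a highest concentration of 25 µM.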

[8] = Cmax in Sprague-Dawley rat at 100 mg/kg, po or 10 mg/kg, iv; format: ADME, organism-based; conditions: in vivo; how it was run: as §2
[9] = Inhibition of CYP1A at 25 uM; format: ADME; how it was run: as §3
[10] = molecular target: T1, Alpha-2A adrenergic receptor (Homo sapiens, UniProt P08913); assay: Inhibition of adrenergic alpha2A receptor
T1 sequence (P08913 whole entry): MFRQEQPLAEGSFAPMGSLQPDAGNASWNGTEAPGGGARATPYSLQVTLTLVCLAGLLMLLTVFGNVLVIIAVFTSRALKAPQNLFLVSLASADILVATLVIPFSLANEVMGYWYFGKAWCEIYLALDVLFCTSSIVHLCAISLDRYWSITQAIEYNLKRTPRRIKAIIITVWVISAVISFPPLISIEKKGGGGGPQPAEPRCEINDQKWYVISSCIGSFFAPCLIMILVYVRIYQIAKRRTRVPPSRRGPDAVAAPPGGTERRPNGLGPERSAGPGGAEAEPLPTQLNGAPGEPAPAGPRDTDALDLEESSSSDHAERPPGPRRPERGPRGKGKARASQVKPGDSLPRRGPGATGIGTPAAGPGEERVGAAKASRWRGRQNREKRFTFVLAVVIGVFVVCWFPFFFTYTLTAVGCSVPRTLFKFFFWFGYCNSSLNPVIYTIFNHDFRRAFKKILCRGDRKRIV

Cytochrome P450 2C9 = Cytochrome P450 2C9 (Homo sapiens, UniProt P11712); assay: Inhibition of CYP2C9 at 25 uM; format: ADME; how it was run: as §3
Cytochrome P450 2D6 = Cytochrome P450 2D6 (Homo sapiens, UniProt P10635); assay: Inhibition of CYP2D6 at 25 uM; format: ADME; how it was run: as §3
[11] = molecular target: T2, Muscarinic acetylcholine receptor M2 (Homo sapiens, UniProt P08172); assay: Inhibition of muscarinic M2 receptor
T2 sequence (P08172 whole entry): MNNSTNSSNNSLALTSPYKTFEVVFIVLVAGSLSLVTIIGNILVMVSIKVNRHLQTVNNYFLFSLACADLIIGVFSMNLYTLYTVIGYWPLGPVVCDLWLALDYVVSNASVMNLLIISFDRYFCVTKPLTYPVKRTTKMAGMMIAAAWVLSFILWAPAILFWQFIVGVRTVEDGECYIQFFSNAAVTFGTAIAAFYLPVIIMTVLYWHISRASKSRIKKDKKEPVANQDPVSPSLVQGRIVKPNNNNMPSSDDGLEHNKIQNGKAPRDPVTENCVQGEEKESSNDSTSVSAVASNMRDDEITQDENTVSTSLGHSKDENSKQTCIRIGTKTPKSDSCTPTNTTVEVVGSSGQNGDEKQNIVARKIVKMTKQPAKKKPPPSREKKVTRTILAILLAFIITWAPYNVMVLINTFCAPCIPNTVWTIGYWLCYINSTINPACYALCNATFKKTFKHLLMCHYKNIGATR

Mus musculus [12] = assay: Antidiabetic activity in diet-induced obesity C57BL/6 mouse model assessed as reduction of plasma insulin level at 100 mg/kg, po daily once after 10 weeks
Mus musculus [13] = assay: Toxicity in diet-induced obesity C57BL/6 mouse model assessed as white blood count at 100 mg/kg, po daily once for 10 weeks; format: organism-based; set-up: dose 100 mg/kg, route oral; conditions: in vivo, 1680 h; how it was run: as §1
Mus musculus [14] = assay: Toxicity in diet-induced obesity C57BL/6 mouse model assessed as hemoglobin at 100 mg/kg, po daily once for 10 weeks; format: organism-based; set-up: dose 100 mg/kg, route oral; conditions: in vivo, 1680 h; how it was run: as §1
Mus musculus [15] = assay: Toxicity in diet-induced obesity C57BL/6 mouse model assessed as hematocrit at 100 mg/kg, po daily once for 10 weeks; format: organism-based; set-up: dose 100 mg/kg, route oral; conditions: in vivo, 1680 h; how it was run: as §1
[16] = molecular target: Sodium-dependent noradrenaline transporter (Homo sapiens, UniProt P23975); assay: Inhibition of norepinephrine transporter
Chain of Sodium-dependent noradrenaline transporter (P23975 whole entry): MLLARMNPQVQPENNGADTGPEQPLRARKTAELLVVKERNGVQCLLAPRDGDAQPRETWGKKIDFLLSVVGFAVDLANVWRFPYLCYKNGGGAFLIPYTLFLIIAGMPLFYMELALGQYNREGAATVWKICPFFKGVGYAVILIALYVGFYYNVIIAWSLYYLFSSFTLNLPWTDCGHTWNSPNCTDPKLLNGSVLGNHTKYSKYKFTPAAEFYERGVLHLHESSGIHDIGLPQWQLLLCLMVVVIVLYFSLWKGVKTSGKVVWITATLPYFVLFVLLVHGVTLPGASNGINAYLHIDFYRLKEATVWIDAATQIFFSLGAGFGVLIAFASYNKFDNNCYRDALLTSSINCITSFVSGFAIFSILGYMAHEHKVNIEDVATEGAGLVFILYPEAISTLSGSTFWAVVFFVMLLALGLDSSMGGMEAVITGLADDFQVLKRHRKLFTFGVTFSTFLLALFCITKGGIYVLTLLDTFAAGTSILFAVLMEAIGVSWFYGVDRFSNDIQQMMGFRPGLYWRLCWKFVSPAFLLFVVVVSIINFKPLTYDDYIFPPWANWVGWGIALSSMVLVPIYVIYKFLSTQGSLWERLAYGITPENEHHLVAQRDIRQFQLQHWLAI

Chain of Cytochrome P450 3A4 (P08684 whole entry): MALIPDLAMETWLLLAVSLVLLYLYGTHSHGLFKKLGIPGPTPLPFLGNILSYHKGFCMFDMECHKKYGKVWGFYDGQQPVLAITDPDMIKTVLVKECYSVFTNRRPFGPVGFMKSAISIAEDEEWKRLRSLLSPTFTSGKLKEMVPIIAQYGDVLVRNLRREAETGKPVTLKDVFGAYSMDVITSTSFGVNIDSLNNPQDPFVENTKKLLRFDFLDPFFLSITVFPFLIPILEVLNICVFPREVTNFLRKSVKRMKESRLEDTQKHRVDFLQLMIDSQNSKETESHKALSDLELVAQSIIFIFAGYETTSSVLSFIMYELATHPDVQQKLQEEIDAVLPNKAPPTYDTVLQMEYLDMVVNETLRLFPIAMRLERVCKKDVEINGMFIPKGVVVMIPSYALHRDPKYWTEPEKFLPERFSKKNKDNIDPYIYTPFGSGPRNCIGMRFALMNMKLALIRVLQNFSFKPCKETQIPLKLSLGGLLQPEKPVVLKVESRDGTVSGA
Chain of Cytochrome P450 2D6 (P10635 whole entry): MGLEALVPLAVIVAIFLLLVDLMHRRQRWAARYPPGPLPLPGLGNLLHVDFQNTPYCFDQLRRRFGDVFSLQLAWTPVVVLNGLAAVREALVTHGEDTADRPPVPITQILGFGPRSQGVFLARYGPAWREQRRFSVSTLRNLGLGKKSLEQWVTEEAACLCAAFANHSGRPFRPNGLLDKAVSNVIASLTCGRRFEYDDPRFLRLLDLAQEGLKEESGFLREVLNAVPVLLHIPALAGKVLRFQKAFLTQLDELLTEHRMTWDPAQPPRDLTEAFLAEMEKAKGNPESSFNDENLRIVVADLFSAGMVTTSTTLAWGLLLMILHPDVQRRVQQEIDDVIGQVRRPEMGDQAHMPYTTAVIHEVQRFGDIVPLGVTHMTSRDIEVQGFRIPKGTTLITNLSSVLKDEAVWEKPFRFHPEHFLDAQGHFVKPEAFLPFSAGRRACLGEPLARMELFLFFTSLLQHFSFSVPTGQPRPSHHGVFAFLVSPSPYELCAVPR
Chain of Cytochrome P450 2C9 (P11712 whole entry): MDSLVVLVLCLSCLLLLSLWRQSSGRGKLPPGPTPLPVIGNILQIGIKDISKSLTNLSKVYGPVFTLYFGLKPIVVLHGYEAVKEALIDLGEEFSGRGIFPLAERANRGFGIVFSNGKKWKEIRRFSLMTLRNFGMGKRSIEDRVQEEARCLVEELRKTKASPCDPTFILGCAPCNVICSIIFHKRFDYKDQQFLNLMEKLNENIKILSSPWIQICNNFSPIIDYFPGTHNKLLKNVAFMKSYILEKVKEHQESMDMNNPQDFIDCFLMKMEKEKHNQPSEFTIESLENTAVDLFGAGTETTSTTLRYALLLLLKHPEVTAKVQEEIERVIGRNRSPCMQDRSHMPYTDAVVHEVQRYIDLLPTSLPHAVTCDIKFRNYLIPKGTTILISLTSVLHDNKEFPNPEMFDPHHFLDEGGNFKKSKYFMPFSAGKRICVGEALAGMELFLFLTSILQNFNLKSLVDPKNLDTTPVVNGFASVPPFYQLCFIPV

half-life [4]: 8.4 h | Activity (Cytochrome P450 3A4): Not Active | Cmax [8]: 320 nM | Activity [9]: Not Active | IC50 [10]: 2830 nM | Activity (Cytochrome P450 2C9): Not Active | Activity (Cytochrome P450 2D6): Not Active | IC50 [11]: 6280 nM | IC50 [16]: 2470 nM
SMILES: O=C(Nc1ccccc1-c1cn2c(CN3CCNCC3)csc2n1)c1cnc2ccccc2n1
Activity (Mus musculus [1]): inactive | Activity (Mus musculus [2]): Active | Activity (Mus musculus [3]): Active | Activity (Salmonella typhimurium): Non-toxic | Activity (Rattus norvegicus [5]): Active | Activity (Mus musculus [6]): Active | Activity (Rattus norvegicus [7]): 35% | Activity (Mus musculus [12]): Active | Activity (Mus musculus [13]): Active | Activity (Mus musculus [14]): Active | Activity (Mus musculus [15]): Active

Source: ChEMBL document CHEMBL1140923, “Discovery of imidazo[1,2-b]thiazole derivatives as novel SIRT1 activators” (J Med Chem, 2009)
